Source: ChEMBL document CHEMBL3124881, “New perspectives on the synthesis and antichagasic activity of 3-alkoxy-1-alkyl-5-nitroindazoles” (Eur J Med Chem, 2014)
The source made the active and inactive calls. The rule behind the calls is not given here.

How the values were obtained:
Trypanosoma cruzi [1] = assay: Antitrypanosomal activity against Trypanosoma cruzi (IRHOD/CO/2008/SN3) infected in African green monkey Vero cells assessed as reduction in number of amastigotes at IC25 treated for 12 hrs followed by compound-washout measured after 10 days by microscopic analysis relative to control; type: functional
In short: (§1)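 Vero cells grown 2 days, then infected with metacyclic forms at 10:1. Drugs at IC25 added immediately after infection for 12 h at 37 °C, 5% CO2, then removed by washing. Cultures grown 10 days with medium renewed every 48 h. Methanol-fixed, Giemsa-stained preparations: % infected cells and amastigotes per infected cell over 200 host cells; trypomastigotes counted in the medium. Means of three experiments.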

[2] = Toxicity in BALB/c mouse assessed as survival at 1 mg/kg/day, ip relative to control; type: organism-based; parameters: route intraperitoneal; conditions: in vivo
In short: (§2)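 Female BALB/c mice (6-8 weeks, 20-25 g), groups of three, infected ip with 1 × 10⁵ T. cruzi SN3 metacyclic forms. Dosing ip at 1 mg/kg/day for five consecutive days (days 5-10 post-infection). Controls were uninfected, infected-untreated and uninfected-treated groups. Mice followed to day 120 post-infection, with deaths recorded.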

Trypanosoma cruzi [3] = assay: Antitrypanosomal activity against Trypanosoma cruzi (IRHOD/CO/2008/SN3) infected in BALB/c mouse assessed as reduction in parasitemia at 1 mg/kg/day, ip treated from day 5 to day 10 post-infection measured on day 30 post-infection relative to control; type: functional; parameters: scale not given: the % may be the effect or the level left; conditions: route intraperitoneal
In short: (§3)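 Female BALB/c mice (groups of three) infected ip with 1 × 10⁵ metacyclic forms. Given 1 mg/kg/day ip for five days (days 5–10 post-infection); infected untreated controls included. Mandibular-vein blood (5 µL) diluted 1:15 in citrate/lysis buffer, with trypomastigotes/mL counted every 3–4 days. Mean values reported.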

Trypanosoma cruzi [4] = assay: Antitrypanosomal activity against Trypanosoma cruzi (IRHOD/CO/2008/SN3) epimastigotes assessed as plasma membrane with scalloped appearance with undulations and discontinuities at IC25 after 96 hrs by transmission electron microscopic analysis; type: functional, organism-based
Trypanosoma cruzi [5] = assay: Antitrypanosomal activity against Trypanosoma cruzi (IRHOD/CO/2008/SN3) infected in BALB/c mouse assessed as reduction in parasite specific antibodies level at 1 mg/kg/day, ip treated from day 5 to day 10 post-infection measured from day 30 to day 120 post-infection by ELISA; type: functional, organism-based
In short: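 Female BALB/c mice (6–8 weeks, 20–25 g, groups of three) infected ip with 1 × 10⁵ metacyclic forms. Dosed 1 mg/kg/day ip on days 5–10 post-infection; infected untreated controls included. ELISA on blood diluted 1:50 in PBS, using excreted Fe-SOD antigen from epimastigotes, at days 30 and 120. Read-out is ΔA490 (day 120 minus day 30).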

Trypanosoma cruzi [6] = assay: Antitrypanosomal activity against Trypanosoma cruzi (IRHOD/CO/2008/SN3) epimastigotes assessed as disruption of cytoskeleton with disorganization of microtubule structure at IC25 after 96 hrs by transmission electron microscopic analysis; type: functional, organism-based
Trypanosoma cruzi [7] = assay: Antitrypanosomal activity against Trypanosoma cruzi (IRHOD/CO/2008/SN3) infected in BALB/c mouse assessed as reduction in parasitemia at 1 mg/kg/day, ip treated from day 5 to day 10 post-infection measured on day 14 post-infection; type: functional, organism-based; in short: as §3
Trypanosoma cruzi [8] = assay: Antitrypanosomal activity against Trypanosoma cruzi (IRHOD/CO/2008/SN3) infected in African green monkey Vero cells assessed as reduction in number of trypomastigotes at IC25 treated for 12 hrs followed by compound-washout measured after 10 days by microscopic analysis relative to control; type: functional; in short: as §1
Trypanosoma cruzi [9] = assay: Antitrypanosomal activity against Trypanosoma cruzi (IRHOD/CO/2008/SN3) infected in African green monkey Vero cells assessed as reduction in infection rate at IC25 treated for 12 hrs followed by compound-washout measured after 10 days by microscopic analysis relative to control; type: functional; in short: as §1
[10] = Selectivity index, ratio of IC50 for African green monkey Vero cells to IC50 for Trypanosoma cruzi (IRHOD/CO/2008/SN3) trypomastigotes; type: toxicity, cell-based; conditions: read-out: Ratio IC50
In short: (§4)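 SI calculated as IC50 on Vero cells divided by IC50 on the corresponding parasite form (epimastigote, amastigote or trypomastigote).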

Vero = assay: Cytotoxicity against African green monkey Vero cells assessed as cell viability after 72 hrs by propidium iodide staining-based flow cytometric analysis; conditions: Chlorocebus sabaeus
In short: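 Vero cells in RPMI with 10% inactivated FBS at 37 °C, 5% CO2, treated 72 h across 1–100. Stained with propidium iodide, then fluorescein diacetate (100 ng/mL), each 10 min at 28 °C in the dark. Cells spun at 400 g, washed in PBS, analysed by flow cytometry. % viability versus control; IC50 by linear regression.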

[11] = Selectivity index, ratio of IC50 for African green monkey Vero cells to IC50 for Trypanosoma cruzi (IRHOD/CO/2008/SN3) amastigotes; type: toxicity, cell-based; conditions: read-out: Ratio IC50; in short: as §4
Trypanosoma cruzi [12] = assay: Antitrypanosomal activity against Trypanosoma cruzi (IRHOD/CO/2008/SN3) trypomastigotes infected in Balb/c albino mouse after 24 hrs by Neubauer chamber counting analysis; type: functional, organism-based
In short: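 Blood taken at the day-7 parasitemia peak from BALB/c mice infected with SN3. Diluted with uninfected murine blood to 4 × 10⁶ trypomastigotes/mL, then 1:2 in RPMI 1640 (2 × 10⁶/mL). Drugs (DMSO stocks) at 100, 50, 25, 10 and 1; incubated 24 h at 4–8 °C. Neubauer chamber counts; IC50 by linear regression; three repeats.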

[13] = Selectivity index, ratio of IC50 for African green monkey Vero cells to IC50 for Trypanosoma cruzi (IRHOD/CO/2008/SN3) epimastigotes; type: toxicity, cell-based; conditions: read-out: Ratio IC50; in short: as §4
Trypanosoma cruzi [14] = assay: Antitrypanosomal activity against Trypanosoma cruzi (IRHOD/CO/2008/SN3) amastigotes infected in African green monkey Vero cells after 72 hrs by Giemsa staining-based microscopic analysis; type: functional, organism-based
In short: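 SN3 strain. Vero cells in RPMI with 10% inactivated FBS at 37 °C, 5% CO2, seeded at 1 × 10⁴ cells/well on coverslips and grown 2 days. Infected with metacyclic forms at 10:1 for 24 h, then washed. Drugs at 100, 50, 25, 10 and 1 for 72 h. Methanol fixation, Giemsa stain, amastigotes counted over 200 host cells. IC50 by linear regression; mean of four experiments.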

Trypanosoma cruzi [15] = assay: Antitrypanosomal activity against Trypanosoma cruzi (IRHOD/CO/2008/SN3) epimastigotes after 72 hrs by Neubauer chamber counting analysis; type: functional, organism-based
In short: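 SN3 epimastigotes grown in MTL medium with 10% inactivated FBS at 28 °C. Compounds dissolved in DMSO (0.01% final) and added at 100, 50, 25, 10 and 1. Parasites counted at 72 h in a Neubauer haemocytometer. IC50 from linear regression of Kc values; averages of four experiments.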

Trypanosoma cruzi [16] = assay: Antitrypanosomal activity against Trypanosoma cruzi (IRHOD/CO/2008/SN3) epimastigotes assessed as change in L-alanine level at IC25 after 96 hrs by [1H]-NMR spectroscopic analysis relative to control; type: functional
In short: (§5)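 Epimastigote cultures started at 5 × 10⁵ cells/mL and given IC25 concentrations, with untreated control cultures. After 96 h at 28 °C, cells spun at 400 g for 10 min. Excreted metabolites in the supernatant identified by ¹H NMR chemical shifts.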

Trypanosoma cruzi [17] = assay: Antitrypanosomal activity against Trypanosoma cruzi (IRHOD/CO/2008/SN3) epimastigotes assessed as damaged glycosomes at IC25 after 96 hrs by transmission electron microscopic analysis; type: functional, organism-based
Trypanosoma cruzi [18] = assay: Antitrypanosomal activity against Trypanosoma cruzi (IRHOD/CO/2008/SN3) epimastigotes assessed as change in acetate level at IC25 after 96 hrs by [1H]-NMR spectroscopic analysis; type: functional, organism-based; in short: as §5
Trypanosoma cruzi [19] = assay: Antitrypanosomal activity against Trypanosoma cruzi (IRHOD/CO/2008/SN3) epimastigotes assessed as change in succinate level at IC25 after 96 hrs by [1H]-NMR spectroscopic analysis relative to control; type: functional; in short: as §5
Trypanosoma cruzi [20] = assay: Antitrypanosomal activity against Trypanosoma cruzi (IRHOD/CO/2008/SN3) epimastigotes assessed as large vacuolization with lipidic type vacuoles occupying cytoplasm at IC25 after 96 hrs by transmission electron microscopic analysis; type: functional, organism-based
Trypanosoma cruzi [21] = assay: Antitrypanosomal activity against Trypanosoma cruzi (IRHOD/CO/2008/SN3) epimastigotes assessed as change in ethanol level at IC25 after 96 hrs by [1H]-NMR spectroscopic analysis relative to control; type: functional; in short: as §5
Trypanosoma cruzi [22] = assay: Antitrypanosomal activity against Trypanosoma cruzi (IRHOD/CO/2008/SN3) epimastigotes assessed as change in L-lactate level at IC25 after 96 hrs by [1H]-NMR spectroscopic analysis relative to control; type: functional; in short: as §5
Trypanosoma cruzi [23] = assay: Antitrypanosomal activity against Trypanosoma cruzi (IRHOD/CO/2008/SN3) epimastigotes assessed as presence of little electron-dense cytoplasm at IC25 after 96 hrs by transmission electron microscopic analysis; type: functional, organism-based
Trypanosoma cruzi [24] = assay: Antitrypanosomal activity against Trypanosoma cruzi (IRHOD/CO/2008/SN3) epimastigotes assessed as parasite death at IC25 after 96 hrs by transmission electron microscopic analysis; type: functional, organism-based
Mus musculus = assay: Toxicity in BALB/c mouse assessed as mortality at 1 mg/kg/day, ip; type: organism-based; parameters: route intraperitoneal; conditions: in vivo; in short: as §2
Trypanosoma cruzi [25] = assay: Antitrypanosomal activity against Trypanosoma cruzi (IRHOD/CO/2008/SN3) epimastigotes assessed as damaged mitochondria at IC25 after 96 hrs by transmission electron microscopic analysis; type: functional, organism-based

Row | Compound | inhibition (INH) (Trypanosoma cruzi [1]) | Activity (Trypanosoma cruzi [3]) | Activity (Trypanosoma cruzi [5]) | Activity (Trypanosoma cruzi [7]) | inhibition (INH) (Trypanosoma cruzi [8]) | inhibition (INH) (Trypanosoma cruzi [9]) | selectivity ratio [10] | IC50 (Vero) | selectivity ratio [11] | IC50 (Trypanosoma cruzi [12]) | selectivity ratio [13] | IC50 (Trypanosoma cruzi [14]) | IC50 (Trypanosoma cruzi [15]) | further results
1 | O=C(Cn1ccnc1[N+](=O)[O-])NCc1ccccc1 [BENZNIDAZOLE] | 37% | 23% | Active | Active | 41% | 19% | – | – | – | – | – | – | – | survival [2]: 80%; Activity (Trypanosoma cruzi [4]): Active; Activity (Trypanosoma cruzi [6]): Active
2 | CN(CCOCCn1nc(OCc2ccccc2)c2cc([N+](=O)[O-])ccc21)CCOCCn1nc(OCc2ccccc2)c2cc([N+](=O)[O-])ccc21 | – | – | – | – | – | – | 7.8 | 128 µM | 7.8 | 16.5 µM | 4.8 | 16.5 µM | 26.6 µM | –
3 | CNCCOCCn1nc(OC)c2cc([N+](=O)[O-])ccc21 | – | – | – | – | – | – | 4.3 | 87.6 µM | 3.7 | 20.5 µM | 3.3 | 23.4 µM | 26.7 µM | –
4 | COc1nn(CCOCCNCCOCCn2nc(OC)c3cc([N+](=O)[O-])ccc32)c2ccc([N+](=O)[O-])cc12 | – | – | – | – | – | – | 0.6 | 16.9 µM | 0.6 | 26.4 µM | 0.5 | 25.7 µM | 31.2 µM | –
5 | Cn1nc(OCc2ccccc2)c2cc([N+](=O)[O-])ccc21 | 76% | 33% | Active | Active | 80% | 82% | 16.1 | 194 µM | 13.7 | 12 µM | 11 | 14.1 µM | 17.6 µM | Activity (Trypanosoma cruzi [16]): 19%; Activity (Trypanosoma cruzi [17]): Active; Activity (Trypanosoma cruzi [18]): inactive; Activity (Trypanosoma cruzi [19]): 35%; Activity (Trypanosoma cruzi [20]): Active; Activity (Trypanosoma cruzi [21]): 11%; Activity (Trypanosoma cruzi [22]): 23%; Activity (Trypanosoma cruzi [23]): Active; Activity (Trypanosoma cruzi [24]): Active; Activity (Mus musculus): Non-toxic; Activity (Trypanosoma cruzi [25]): Active
6 | COc1nn(CCOCCN)c2ccc([N+](=O)[O-])cc12 | – | – | – | – | – | – | 4.2 | 87.2 µM | 3.3 | 20.7 µM | 3.2 | 26.5 µM | 27.3 µM | –
7 | COc1nn(C)c2ccc([N+](=O)[O-])cc12 | – | – | – | – | – | – | 7.4 | 183 µM | 5.6 | 24.8 µM | 7.4 | 32.6 µM | 24.7 µM | –
8 | COc1nn(CCOCCN(C)CCOCCn2nc(OC)c3cc([N+](=O)[O-])ccc32)c2ccc([N+](=O)[O-])cc12 | – | – | – | – | – | – | 6.3 | 130 µM | 4.6 | 20.4 µM | 4.1 | 27.9 µM | 24.6 µM | –
9 | CNCCOCCn1nc(OCc2ccccc2)c2cc([N+](=O)[O-])ccc21 | 63% | 39% | Active | Active | 75% | 78% | 14.7 | 214 µM | 12.9 | 14.5 µM | 11.2 | 16.6 µM | 19.1 µM | Activity (Trypanosoma cruzi [16]): inactive; Activity (Trypanosoma cruzi [17]): Active; Activity (Trypanosoma cruzi [18]): inactive; Activity (Trypanosoma cruzi [19]): 13%; Activity (Trypanosoma cruzi [20]): Active; Activity (Trypanosoma cruzi [21]): inactive; Activity (Trypanosoma cruzi [22]): 17%; Activity (Trypanosoma cruzi [23]): Active; Activity (Trypanosoma cruzi [24]): Active; Activity (Mus musculus): Non-toxic; Activity (Trypanosoma cruzi [25]): Active
